10 compounds from ChEMBL document CHEMBL5046274, “Identification and Optimization of Novel Small-Molecule Cas9 Inhibitors by Cell-Based High-Throughput Screening” (J Med Chem, 2022) can be followed below.

pIC50: −log10 of the molar value. Calls of active or inactive are those of the source. The calls are words filed in the database; no cut-off is given here.

For assay [1], the system named is Streptococcus pyogenes. Description: Inhibition of Streptococcus pyogenes Cas9 assessed as inhibition of Csp9:gRNA complex formation at 200 to 500 uM. Conditions: dose 200-500 µM.
Assay [2] in a line: Inhibition of Streptococcus pyogenes Cas9 by Cas9 cleavage assay. In a few lines:
(§1)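 Recombinant SpyCas9 (5 nM) preincubated with compound in DMSO (final 5% v/v) for 15 min at 37 °C in PBS + 10 mM MgCl2 + 0.02% Triton X-100. Then 6 nM preformed crRNA/tracrRNA gRNA for 5 min, then 1 nM PCR-amplified target DNA for 30 min. Quenched with proteinase K, run on a 1% agarose gel, bands quantified by densitometry. Run in triplicate; IC50 from a four-parameter logistic fit.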

For assay [3], the system named is Streptococcus pyogenes. Description: Inhibition of Streptococcus pyogenes Cas9 at 500 microM by Cas9 cleavage assay. In a few lines: as §1
The test system of assay [4] is Streptococcus pyogenes. Description: Inhibition of Streptococcus pyogenes Cas9 at 200 microM by Cas9 cleavage assay. In short, it runs like this: as §1
The test system of assay [5] is Streptococcus pyogenes. Description: Binding affinity to Streptococcus pyogenes Cas9 by 1D 1H-NMR-WaterLOGSY spectrum analysis. In short, it runs like this: (§2)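 NMR ligand-binding on apo-SpyCas9 with standard pulse sequences. For WaterLOGSY, bound ligands give signals of opposite (negative) phase to non-binders. Alanine is added to the cocktail at the ligand concentration as a phasing reference.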

Assay [6] deals with Streptococcus pyogenes. The experiment in a line: Inhibition of Streptococcus pyogenes Cas9 assessed as inhibition of Csp9:gRNA complex formation at 200 uM by EMSA assay. In a few lines:
(§3)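 EMSA in PBS + 10 mM MgCl2 + 0.02% Triton X-100. Compound incubated with 200 nM apo-SpyCas9 for 5 min at 37 °C, then 200 nM Atto550-labelled crRNA/tracrRNA gRNA added for 15 min. Complexes resolved on a 6% TBE gel and visualised by fluorescence.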
Background: In EMSA bound probe runs differently from free probe, usually more slowly.

Assay [7] deals with Streptococcus pyogenes. Description: Inhibition of Streptococcus pyogenes apo-Cas9 assessed as inhibition of Csp9:gRNA complex formation at 10 to 200 uM by EMSA assay. Conditions: dose 10-200 µM. In a few lines: as §3
For assay [8], the system named is Streptococcus pyogenes. Description: Inhibition of Streptococcus pyogenes Cas9 assessed as inhibition of Csp9:gRNA complex formation.
Assay [9] deals with Streptococcus pyogenes. Description: Binding affinity to Streptococcus pyogenes Cas9 by 1H-19F-(CPMG)-NMR analysis. In short, it runs like this:
as §2

As a reminder, the pIC50 is the IC50 on a negative log10 scale, so that one unit is a factor of ten. High values mean a small IC50, low ones a large IC50. In the case of `Cc1cc(NS(=O)(=O)c2cc(-c3nc(C)c(C(=O)N4CCC(C)CC4)s3)n(C)c2C)no1`, in the assay on Streptococcus pyogenes [1], the inhibition result was “Active”. The pIC50 in assay [2] is 3.61. For the same compound, the result with Streptococcus pyogenes [3] was Active.

As to `Cc1cc(NS(=O)(=O)c2cccc(-c3ccc(Cl)c(Cl)c3)c2)no1`, in assay [2], the negative-log IC50 (pIC50) was 4.85.

`Cc1ccnc(NS(=O)(=O)c2cc(-c3nc(C)c(C(=O)N4CCC(C)CC4)s3)n(C)c2C)c1`: in the assay on Streptococcus pyogenes [4], the result was inactive.

Consider `Cc1cc(NS(=O)(=O)c2cc(-c3ccc(Cl)c(Cl)c3)cc(C(F)(F)F)c2)no1`, for which the outcome in the assay with Streptococcus pyogenes [5] and with Streptococcus pyogenes [9] was Active. In addition, the inhibition result in the assay with Streptococcus pyogenes [6], in the assay on Streptococcus pyogenes [7] and in the assay on Streptococcus pyogenes [8] was “Active” each time. The compound further had a pIC50 in [2] of 5.15.

In turn, `Cc1cc(NS(=O)(=O)c2ccc(-c3ccccc3)cc2)no1` showed a negative logarithm of the IC50 (pIC50) in [2] of 3.72.

Consider `Oc1c(C(c2ccccn2)N2CCC(Cc3ccccc3)CC2)cc(Cl)c2cccnc12` (configuration not stated), for which, in the assay with Streptococcus pyogenes [3], the result was Active.

Regarding `CC1CCN(C(=O)c2cccc(-c3ccc(C(F)(F)F)cc3)c2)CC1`, in assay [2], the negative logarithm of the IC50 (pIC50) was 4.55.

Consider `Cc1cc(NS(=O)(=O)c2ccc(-c3cccc(C(=O)N4CCC(C)CC4)c3)cc2)no1`, for which, in [2], the pIC50 is 3.65. Against the preceding compound, the pIC50 is 0.90 log units lower.

As to `CC1CCN(C(=O)c2cccc(-c3ccccc3)c2)CC1`, in assay [2], the negative logarithm of the IC50 (pIC50) is 4.55. This pIC50 lies 0.90 log units higher than the previous one.

Regarding `Cc1cc(NS(=O)(=O)c2cccc(-c3ccccc3)c2)no1`, the negative-log IC50 (pIC50) in assay [2] is 3.89.
